The text below walks through data of ChEMBL document CHEMBL1914324, “Discovery of novel spirocyclic inhibitors of fatty acid amide hydrolase (FAAH). Part 2. Discovery of 7-azaspiro[3.5]nonane urea PF-04862853, an orally efficacious inhibitor of fatty acid amide hydrolase (FAAH) for pain” (Bioorg Med Chem Lett, 2011).

Series [1] has as its target T1, Fatty-acid amide hydrolase 1 (Rattus norvegicus) (UniProt P97612).
T1 sequence (whole entry): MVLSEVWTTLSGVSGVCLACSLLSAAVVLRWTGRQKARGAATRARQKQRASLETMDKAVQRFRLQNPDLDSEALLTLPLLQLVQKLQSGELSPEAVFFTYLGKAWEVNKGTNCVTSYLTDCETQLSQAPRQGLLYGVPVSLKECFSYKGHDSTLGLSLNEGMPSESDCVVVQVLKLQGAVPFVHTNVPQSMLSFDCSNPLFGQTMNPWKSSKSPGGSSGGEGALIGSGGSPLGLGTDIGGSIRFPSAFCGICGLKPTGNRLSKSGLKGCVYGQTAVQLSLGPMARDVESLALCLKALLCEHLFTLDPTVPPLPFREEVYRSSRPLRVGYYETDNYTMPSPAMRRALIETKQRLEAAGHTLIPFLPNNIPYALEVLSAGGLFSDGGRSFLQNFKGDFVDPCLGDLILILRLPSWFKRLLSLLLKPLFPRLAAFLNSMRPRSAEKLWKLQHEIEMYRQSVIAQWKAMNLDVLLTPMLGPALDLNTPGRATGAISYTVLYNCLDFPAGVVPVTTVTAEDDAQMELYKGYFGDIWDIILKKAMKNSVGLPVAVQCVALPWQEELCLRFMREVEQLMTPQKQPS
As to the kind of experiment: Ratio of Kinact to Ki for rat FAAH activity. Put shortly: (§1)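 kinact/Ki determined against human and rat FAAH. Each value is the average of at least two independent determinations.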

Series [2] has as its target T2, Fatty-acid amide hydrolase 1 (Homo sapiens) (UniProt O00519).
T2 sequence (whole entry): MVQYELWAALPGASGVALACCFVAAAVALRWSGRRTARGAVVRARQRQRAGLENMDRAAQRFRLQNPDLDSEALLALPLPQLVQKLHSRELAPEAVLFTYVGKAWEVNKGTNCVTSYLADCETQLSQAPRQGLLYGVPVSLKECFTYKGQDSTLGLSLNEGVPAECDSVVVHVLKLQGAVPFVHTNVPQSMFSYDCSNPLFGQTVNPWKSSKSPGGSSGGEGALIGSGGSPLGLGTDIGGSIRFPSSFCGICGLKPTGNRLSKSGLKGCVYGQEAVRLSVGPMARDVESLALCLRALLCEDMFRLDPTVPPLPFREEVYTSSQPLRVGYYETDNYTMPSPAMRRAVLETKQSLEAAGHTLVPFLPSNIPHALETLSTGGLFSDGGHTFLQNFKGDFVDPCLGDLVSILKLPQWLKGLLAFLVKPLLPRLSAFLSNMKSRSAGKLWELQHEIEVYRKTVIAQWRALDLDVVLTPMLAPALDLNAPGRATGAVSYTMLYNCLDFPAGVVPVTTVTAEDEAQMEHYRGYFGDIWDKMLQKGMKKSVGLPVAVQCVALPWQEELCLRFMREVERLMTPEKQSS
Nature of the series: Inhibition of FAAH in human brain membrane using rhodamine-tagged fluorophosphonate probe at 100 uM by competitive activity-based protein profiling method. It is filed as cell membranes. An outline of the steps: (§2)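 Competitive activity-based protein profiling against >200 human serine hydrolases, FAAH included. Compound tested at 100 µM in human brain membrane and soluble liver proteomes. Residual hydrolase activity labelled with a rhodamine-tagged fluorophosphonate probe.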

For series [3], the target named is T2, Fatty-acid amide hydrolase 1 (Homo sapiens). As to the kind of experiment: Inhibition of FAAH in human liver proteomes using rhodamine-tagged fluorophosphonate probe at 100 uM by competitive activity-based protein profiling method. An outline of the steps: as §2
The nature of series [4]: Inhibition of cytochrome P450. It is filed as ADME.
The target of series [5] is T2, Fatty-acid amide hydrolase 1 (Homo sapiens). Nature of the series: Ratio of Kinact to Ki for human FAAH activity. Put shortly:
as §1

The subject of series [6] is Rattus norvegicus. As to the kind of experiment: Inhibition of FAAH in rat CFA model at 3 mg/kg, po after 3 hrs. The format is functional. The settings on record: for minimal effective dose: read-out: MED.
Series [7] concerns the target T3, Voltage-gated inwardly rectifying potassium channel KCNH2 (Homo sapiens, UniProt Q12809). As to the kind of experiment: Displacement of dofetilide from ERG.
Series [8] in a line: Oral bioavailability in dog. The format is ADME, organism-based, Canis lupus familiaris. As to conditions: in vivo.
The nature of series [9]: Half life in dog. The format is ADME, organism-based, Canis lupus familiaris. As to conditions: in vivo.
Series [10] is described as follows: Clearance in rat CFA model at 3 mg/kg, po. The format is ADME, organism-based. Also on record: dose 3 mg/kg, route oral. The settings on record: in vivo. Put shortly:
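Rats in the CFA model screened at a single oral dose of 3 mpk. Plasma compound concentrations determined, including at 24 h. Clearance estimated from the 3 h and 24 h time points.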

The nature of series [11]: Half life in rat CFA model at 3 mg/kg, po. The format is ADME, organism-based. Also on record: dose 3 mg/kg, route oral. The settings on record: in vivo.
For series [12], the system named is Rattus norvegicus. Nature of the series: Volume of distribution at steady state in rat CFA model at 3 mg/kg, po. The format is ADME, organism-based. More on the design: dose 3 mg/kg, route oral. The settings on record: in vivo.
The target of series [13] is T3, Voltage-gated inwardly rectifying potassium channel KCNH2. Nature of the series: Inhibition of human ERG.
The test system of series [14] is Rattus norvegicus. As to the kind of experiment: Inhibition of FAAH in orally dosed rat CFA model assessed as elevation of […]anandamide concentration in brain after 4 hrs. The format is functional, organism-based.
The nature of series [15]: Oral bioavailability in rat CFA model at 3 mg/kg. It is filed as ADME, organism-based. As to conditions: in vivo.
In a further series the test system is Salmonella typhimurium. Nature of the series: Mutagenic activity in Salmonella Typhimurium by Ames test. It is filed as toxicity, organism-based. The settings on record: salmonella enterica subsp. enterica serovar typhimurium. (The Ames test uses bacterial strains that need an amino acid and regain growth without it when mutated back.)
Series [16] can be described thus: Genotoxicity in micronucleus.
The test system of series [17] is Rattus norvegicus. As to the kind of experiment: Inhibition of FAAH in orally dosed rat CFA model assessed as elevation of […]anandamide concentration in plasma after 4 hrs. The format is functional, organism-based.
Series [18] deals with Rattus norvegicus. Nature of the series: Inhibition of FAAH in rat CFA model brain isolates assessed as residual activity using 3H-anandamide as substrate at 0.3 mg/kg, po after 4 hrs. It is filed as functional, organism-based. Also on record: dose 0.3 mg/kg. Put shortly:
(§3)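 Rats with CFA-induced inflammatory pain dosed orally. Brain tissue and leukocytes collected 4 h post dose. Residual FAAH activity measured with 3H-anandamide as substrate. n = 4 animals/group. PK, biomarker and behavioural samples taken from the same animals.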

Series [19] in a line: Plasma concentration in rat CFA model at 3 mg/kg, po after 4 hrs. The format is ADME, organism-based. Also on record: dose 3 mg/kg, route oral. An outline of the steps: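 CFA rats given compound orally; plasma sampled 4 h post dose. Compound levels determined by LC/MS. n = 4 animals/group.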
The species named for series [20] is Rattus norvegicus. Nature of the series: Antiinflammatory activity against rat CFA model assessed as minimum effective dose after 4 hrs. It is filed as functional. The settings on record: read-out: MED. An outline of the steps:
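CFA inflammatory pain model in rats given compound orally. Paw withdrawal threshold assessed with von Frey filaments 4 h post dose. N = 8 animals/group; significance versus vehicle by ANOVA/Dunnett's (p <0.05). Minimum efficacious dose defined as exposure giving >95% FAAH inhibition.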

For series [21], the system named is Rattus norvegicus. Nature of the series: Inhibition of FAAH in rat CFA model leukocytes assessed as residual activity using 3H-anandamide as substrate at 0.3 mg/kg, po after 4 hrs. It is filed as functional, organism-based. Also on record: dose 0.3 mg/kg. Put shortly:
as §3

The nature of series [22]: Clearance in dog. As to conditions: in vivo. The format is ADME, organism-based, Canis lupus familiaris.
Series [23] is described as follows: Volume of distribution at steady state in dog. It is filed as ADME, organism-based, Canis lupus familiaris. The settings on record: in vivo, read-out: Vdss.

SMILES strings stand for the structures. Activity calls are given as the source filed them.

T3 sequence (Q12809 whole entry): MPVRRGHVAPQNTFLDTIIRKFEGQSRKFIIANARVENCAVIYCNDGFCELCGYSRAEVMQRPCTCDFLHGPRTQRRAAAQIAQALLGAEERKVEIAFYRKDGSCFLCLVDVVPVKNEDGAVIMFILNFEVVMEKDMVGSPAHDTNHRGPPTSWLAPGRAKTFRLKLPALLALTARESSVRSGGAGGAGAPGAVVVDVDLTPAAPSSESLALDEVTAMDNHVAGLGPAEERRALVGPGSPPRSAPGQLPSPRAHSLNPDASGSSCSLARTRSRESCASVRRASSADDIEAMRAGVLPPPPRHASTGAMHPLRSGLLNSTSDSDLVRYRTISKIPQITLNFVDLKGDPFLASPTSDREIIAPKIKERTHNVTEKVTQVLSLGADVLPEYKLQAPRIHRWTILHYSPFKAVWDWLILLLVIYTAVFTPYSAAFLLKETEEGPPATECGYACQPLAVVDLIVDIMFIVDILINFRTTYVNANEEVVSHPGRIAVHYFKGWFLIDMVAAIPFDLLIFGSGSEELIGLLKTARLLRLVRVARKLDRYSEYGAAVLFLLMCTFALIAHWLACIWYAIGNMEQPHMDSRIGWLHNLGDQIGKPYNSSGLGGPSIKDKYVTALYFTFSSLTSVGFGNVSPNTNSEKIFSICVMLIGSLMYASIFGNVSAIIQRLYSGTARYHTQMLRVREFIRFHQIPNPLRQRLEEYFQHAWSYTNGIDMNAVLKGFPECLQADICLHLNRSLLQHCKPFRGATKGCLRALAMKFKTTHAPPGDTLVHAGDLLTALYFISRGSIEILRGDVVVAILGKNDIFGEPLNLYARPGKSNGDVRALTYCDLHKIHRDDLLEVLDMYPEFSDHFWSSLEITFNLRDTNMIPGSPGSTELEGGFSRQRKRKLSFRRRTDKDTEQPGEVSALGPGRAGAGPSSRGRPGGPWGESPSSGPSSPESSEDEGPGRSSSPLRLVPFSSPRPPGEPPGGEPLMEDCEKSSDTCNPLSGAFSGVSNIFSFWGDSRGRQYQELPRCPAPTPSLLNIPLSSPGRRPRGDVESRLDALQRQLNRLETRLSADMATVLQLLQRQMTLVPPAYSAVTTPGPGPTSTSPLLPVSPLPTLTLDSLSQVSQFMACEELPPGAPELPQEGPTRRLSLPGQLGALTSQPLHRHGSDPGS

Take `CCc1cccc(C2CC3(CCN(C(=O)Nc4onc(C)c4C)CC3)C2)c1`: the Ratio in [1] worked out at 1340 M⁻¹ s⁻¹; in series [5] it was 5670 M⁻¹ s⁻¹. Besides, the inhibition entry in [2] and in series [3] was “Active” each time. In addition, the “inhibition (INH)” value in series [4] and in series [7] was “Not Active” in each case. In the series on Rattus norvegicus [6], the “activity call (active/not active)” value is “inactive”.
With `Cc1noc(NC(=O)N2CCC3(CC2)CC(c2cccc(OC(F)(F)F)c2)C3)c1C`, the Ratio was determined as 3860 M⁻¹ s⁻¹ in series [1] and 2830 M⁻¹ s⁻¹ in series [5]. In addition, the inhibition result in [2] and in series [3] was “Active” throughout. For the same compound, the “inhibition (INH)” value in series [4] and in series [7] was “Not Active” each time. In addition, the “activity call (active/not active)” value in the series on Rattus norvegicus [6] was “Active”. Besides, in the series on Rattus norvegicus [6], the minimal effective dose came to 1 mg/kg.
Take `Cc1noc(NC(=O)N2CCC3(CC2)CC(c2ccc(F)c(Cl)c2)C3)c1C`: the bioavailability is 33% in [8] and 53% in series [15]. The half-life is 7.8 h in series [9] and 7.1 h in series [11]. The CL/F in series [10] was found to be 8.5 mL/min/kg. Also, the Ratio worked out at 5820 M⁻¹ s⁻¹ in [1] and 4190 M⁻¹ s⁻¹ in series [5]. Also, the inhibition result (in [2]; in series [3]; with Rattus norvegicus [18]; in the series on Rattus norvegicus [21]) was “Active” in each case. The Vdss in the series with Rattus norvegicus [12] was found to be 3.4 L/kg. Besides, the “inhibition (INH)” value in series [13], in series [4] and in [7] was “Not Active” throughout. Also, the inhibition result in the series with Rattus norvegicus [14] and with Rattus norvegicus [17] was “Dose-dependent effect” each time. Also, the Activity result (in the series on Salmonella typhimurium; in series [16]) was “Non-toxic” each time. For the same compound, the “activity call (active/not active)” value with Rattus norvegicus [6] was “Active”. The minimal effective dose with Rattus norvegicus [6] and in the series filed under Rattus norvegicus [20] was 0.3 mg/kg throughout. In series [19], this compound came in with a concentration at 4 h of 459 nM. Also, the clearance in series [22] was 11.1 mL/min/kg. Also, in series [23], the Vd amounted to 5 L/kg.

The bioavailability is dose-corrected exposure relative to a reference, in per cent. The low end stands for poor availability, the high end for good availability. The term half-life denotes the time in which the quantity being followed falls by half. By CL/F is commonly meant clearance divided by bioavailability, as obtained after extravascular dosing. As usually defined, the clearance is a measure of how efficiently the substance is removed, as volume per time. Higher therefore signals efficient removal.
